In publication PMC4324418 (ACS Chemical Neuroscience, 2014):
Marks after values point to notes of the source that are not given here.

Tests used:
[1] = tested on: human M2 receptor; assay: Calcium mobilization, selectivity; assay type: cell-based
Outline: (§1)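 Cells were seeded at 15000/well in DMEM with 10% dialyzed FBS, 20 mM HEPES and 1 mM pyruvate, then cultured overnight at 37 °C/5% CO2. M2 and M4 lines were cotransfected with Gqi5. Cells were loaded with 1 μM Fluo-4AM (HBSS, 20 mM HEPES, 2.5 mM probenecid, pH 7.4) for 50 min at 37 °C. ACh was added 140 s after test compound. Calcium signal was expressed as % of the 10 μM ACh maximum.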

[2] = molecular target: T1, cyno M4 (Macaca fascicularis, UniProt G7PQB4); assay: Calcium mobilization, potentiation of ACh EC20; assay type: cell-based, cynomolgus monkey; conditions: maximum response as % of the Emax of ACh
T1 sequence (G7PQB4 1-479): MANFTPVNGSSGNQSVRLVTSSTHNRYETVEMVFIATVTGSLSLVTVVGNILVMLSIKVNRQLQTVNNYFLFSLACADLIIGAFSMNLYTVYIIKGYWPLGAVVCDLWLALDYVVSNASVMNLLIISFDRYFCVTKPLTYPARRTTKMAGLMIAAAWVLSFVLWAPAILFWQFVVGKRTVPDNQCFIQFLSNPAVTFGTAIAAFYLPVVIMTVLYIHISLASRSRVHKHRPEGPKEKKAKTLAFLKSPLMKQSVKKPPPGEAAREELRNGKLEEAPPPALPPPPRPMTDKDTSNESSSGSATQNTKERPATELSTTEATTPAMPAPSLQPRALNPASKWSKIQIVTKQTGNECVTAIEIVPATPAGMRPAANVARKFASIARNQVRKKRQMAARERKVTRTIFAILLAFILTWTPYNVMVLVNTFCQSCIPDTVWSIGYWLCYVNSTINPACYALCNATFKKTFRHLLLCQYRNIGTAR
Outline: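 Receptor-expressing cells were plated at 15000 cells/well in DMEM with 10% dialyzed FBS, 20 mM HEPES and 1 mM pyruvate, and grown overnight at 37 °C/5% CO2. Test compound was added, then ACh at EC20 140 s later and at EC80 120 s later. Responses were normalized to 10 μM ACh maximum; ≥3 independent experiments.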

[3] = tested on: human M5 receptor; assay: Calcium mobilization, selectivity; assay type: cell-based
Outline: as §1

[4] = tested on: wild-type mice; assay: Amphetamine-induced hyperlocomotion in wild-type mice; assay type: in vivo, mouse; conditions: WT mice, amphetamine […] SC
[5] = as above; assay type: in vivo, mouse; conditions: mouse, brain, ip, WT mice
[6] = Mouse plasma protein binding; assay type: in vitro ADME
[7] = tested on: human M3 receptor; assay: Calcium mobilization, selectivity; assay type: cell-based
Outline: as §1

[8] = tested on: wild-type mice; assay: Contextual fear conditioning, four-shock, MK-801-induced deficit; assay type: in vivo, mouse
Outline: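 Subjects were wild-type and M4 KO mice, 8–11 weeks old, handled for 3 days and saline-injected 1 day before conditioning. Vehicle (10% Tween 80 in water, IP) or test compound (3–10 mg/kg IP) was given 30 min before saline or MK-801 (0.1–0.3 mg/kg IP). Mice entered the chamber 30 min later for a four-shock conditioning trial. Percent freezing was scored 24 h later, drug-free.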

[9] = tested on: wild-type mice; assay: Modified Irwin neurological test battery; assay type: in vivo, mouse; conditions: 10–30 mg/kg
[10] = tested on: wild-type mice; assay: Touchscreen pairwise visual discrimination task, wild-type mice; assay type: in vivo, mouse
Outline: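 Mice aged 8–11 weeks were held at ~85% free-feeding weight, with water freely available. They were trained on touchscreen nosepoke discrimination (60 trials or 60 min) to ≥85% accuracy on 3 consecutive days. Next day: vehicle (10% Tween 80 IP) or test compound (3–30 mg/kg IP) 60 min pre-test, then saline or MK-801 (0.1–0.3 mg/kg IP) 30 min later. Mice were retested drug-free 24 h later. Analysis: ANOVA with Bonferroni tests.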

[11] = molecular target: T2, human adenosine transporter (Homo sapiens, UniProt Q99808); assay: [3H]adenosine uptake functional assay; assay type: cell-based
T2 sequence (Q99808 1-456): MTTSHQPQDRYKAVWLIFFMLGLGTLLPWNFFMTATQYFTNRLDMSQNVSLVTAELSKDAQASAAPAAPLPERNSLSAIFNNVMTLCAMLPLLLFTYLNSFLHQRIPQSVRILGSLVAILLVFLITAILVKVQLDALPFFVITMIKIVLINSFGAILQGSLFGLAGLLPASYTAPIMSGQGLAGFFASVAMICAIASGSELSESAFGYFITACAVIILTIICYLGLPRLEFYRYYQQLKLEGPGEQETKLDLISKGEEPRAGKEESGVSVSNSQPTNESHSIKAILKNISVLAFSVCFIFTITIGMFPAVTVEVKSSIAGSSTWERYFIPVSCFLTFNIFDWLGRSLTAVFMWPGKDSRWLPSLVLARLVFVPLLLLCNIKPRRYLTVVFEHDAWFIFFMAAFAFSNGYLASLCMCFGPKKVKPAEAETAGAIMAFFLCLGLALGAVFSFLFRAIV

[12] = VU0467154 3.0 mg/kg IP + MK-801 0.30 mg/kg IP
[13] = VU0467154 3.0 mg/kg IP + vehicle
[14] = VU0467154 5.6 mg/kg IP + MK-801 0.30 mg/kg IP
[15] = VU0467154 5.6 mg/kg IP + vehicle
[16] = VU0467154 10.0 mg/kg IP + MK-801 0.30 mg/kg IP
[17] = VU0467154 10.0 mg/kg IP + vehicle
[18] = VU0467154 30.0 mg/kg IP + vehicle

Cc1nnc2sc(C(=O)NCc3ccc(S(=O)(=O)C(F)(F)F)cc3)c(N)c2c1C [VU0467154, 5-amino-3,4-dimethyl-N-(4-((trifluoromethyl)sulfonyl)benzyl)thieno[2,3-c]pyridazine-6-carboxamide]
potentiation of ACh response (calcium response) [1]: lack of a calcium response | %AChmax [2]: 57% | potentiation of ACh response (calcium response) [3]: lack of a calcium response | mean reversal of AHL ([4]; 0.3 mg/kg IP): 3.7% | mean reversal of AHL ([4]; 1 mg/kg IP): 41.6% | mean reversal of AHL ([4]; 3 mg/kg IP): 70.4% | mean reversal of AHL ([4]; 10 mg/kg IP): 81.5% | mean reversal of AHL ([4]; 30 mg/kg IP): 90.7% | concentration at 2.5 h ([5]; 0.3 mg/kg, mean Cbrain, 0.3 mg/kg IP, at 2.5 h postadministration): 24 nM | concentration at 2.5 h ([5]; 0.3 mg/kg, mean Cbrain,u, 0.3 mg/kg IP, 2.5 h, in vitro mouse fubrain 0.014): 0.3 nM | concentration at 2.5 h ([5]; 3 mg/kg, mean Cbrain, 3 mg/kg IP, at 2.5 h postadministration): 157 nM | concentration at 2.5 h ([5]; 3 mg/kg, mean Cbrain,u, 3 mg/kg IP, 2.5 h, in vitro mouse fubrain 0.014): 2.2 nM | concentration at 2.5 h ([5]; 10 mg/kg, mean Cbrain, 10 mg/kg IP, at 2.5 h postadministration): 398 nM | concentration at 2.5 h ([5]; 10 mg/kg, mean Cbrain,u, 10 mg/kg IP, 2.5 h, in vitro mouse fubrain 0.014): 5.6 nM | concentration at 2.5 h ([5]; 30 mg/kg, mean Cbrain,u, 30 mg/kg IP, 2.5 h, in vitro mouse fubrain 0.014): 8.1 nM | fraction unbound [6]: 0.022 | potentiation of ACh response (calcium response) [7]: lack of a calcium response | effect on contextual fear conditioning ([8]; VU0467154 alone, four-shock): had no effect on contextual fear conditioning | reversal of MK-801-induced deficits in the acquisition of contextual fear conditioning ([8]; pretreatment 3–10 mg/kg): dose-dependently reversed | autonomic and somatosensory side effects [9]: did not exhibit autonomic and somatosensory side effects | animals that did not complete all 60 trials in the 60 min session ([10]; 3 mg/kg VU0467154 in combination with 0.3 mg/kg MK-801): 14% | animals that did not complete all 60 trials in the 60 min session ([10]; 10 mg/kg VU0467154 alone): 25% | animals that did not complete all 60 trials in the 60 min session ([10]; 30 mg/kg VU0467154 alone): 33% | correct reward collection latency [10, 12]: 3.34 ± 2.06 s | correct touch latency [10, 12]: 18.14 ± 14.17 s | time to complete 60 trials [10, 12]: 1239 ± 397.7 ^d s | correct reward collection latency [10, 13]: 1.13 ± 0.07 s | correct touch latency [10, 13]: 2.01 ± 0.16 s | time to complete 60 trials [10, 13]: 1061 ± 130.2 s | correct reward collection latency [10, 14]: 1.23 ± 0.08 s | correct touch latency [10, 14]: 4.10 ± 0.63 s | time to complete 60 trials [10, 14]: 856 ± 58.4 s | correct reward collection latency [10, 15]: 2.09 ± 0.50 s | correct touch latency [10, 15]: 2.24 ± 0.36 s | time to complete 60 trials [10, 15]: 1256 ± 211.5 s | correct reward collection latency [10, 16]: 1.33 ± 0.08 s | correct touch latency [10, 16]: 6.39 ± 1.11 s | time to complete 60 trials [10, 16]: 1017 ± 89.1 s | correct reward collection latency [10, 17]: 9.24 ± 6.71 s | correct touch latency [10, 17]: 18.58 ± 8.50 s | time to complete 60 trials [10, 17]: 2171 ± 424.8 ^b s | correct reward collection latency [10, 18]: 2.82 ± 0.71 s | correct touch latency [10, 18]: 20.89 ± 4.17 s | time to complete 60 trials [10, 18]: 2557 ± 397.1 ^c s | IC50 [11]: 240 nM
